Source: PubChem (The Scripps Research Institute Molecular Screening Center)
Sampled rows, rich in hits. Any-hit rate of the full collection: about 2.3%.
DDE Tn6 FP inh = DD(E)-Tn6 binding inhibition, primary FP screen. P02675. Fibrin DD(E) TRITC-Tn6 fluorescence polarization displacement. inhibition, % at 8.3 µM. 370,000 tested, 0.21% active;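 active = inhibition above a per-campaign cutoff: mean of compounds within control limits plus 3 SD, cut at about 15% in these data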;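 note: 0% = median of all compound wells on the plate and 100% = blocking peptide control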
ADAM10 inh = inhibits human ADAM10 | O14672 | recombinant ADAM10, EDANS/DABCYL FRET peptide cleavage, 3 h | inhibition, % at 7 µM | 370,000 tested, 0.62% active | AID 720582;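 active = inhibition above a per-campaign cutoff equal to the mean of compounds falling between control-based bounds plus 3 SD, cut at about 20% in these data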;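 note: 0% = DMSO wells while the 100% control is not disclosed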
DDE Tn7 FP inh = inhibitors of Tn7 peptide binding to human fibrin DD(E) | inhibition, % at 8.3 µM | FP displacement of FITC-Tn7 peptide from fibrin DD(E); 0% = median of compound wells per plate | 370,000 tested, 0.13% active | P02675 | AID 720508;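 active = inhibition above the mean of compounds falling within the control limits plus 3 SD of them, cut at about 14% in these data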;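 note: 0% = plate median of compound wells and 100% = 10 µM Aha-Tn7 peptide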
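Measure: % inhibition scaled between sample-field median and high-control FP; Test system: human fibrin DD(E); Quantity: 2 µM final DD(E) protein; Doses: one dose, 8.3 µM nominal; Schedule: compound with protein 10 min, then 3 h after probe, room temperature; Detection: fluorescence polarization; Medium: Tris buffer with calcium and detergent, pH 7.8.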
PLCg1 inh = inhibitors of human phospholipase C gamma1; purified PLC-gamma1, fluorogenic substrate, fluorescence; inhibition, % at 12.2 µM; 370,000 tested, 0.84% active; AID 720700; in the data active = inhibition above about 9.5%
ADAM17 inh = ADAM17 inhibition, QFRET primary screen. P78536. recombinant ADAM17, EDANS/DABCYL FRET peptide cleavage. inhibition, % at 6.95 µM. 370,000 tested, 0.83% active. AID 720648;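 active = inhibition above the mean of compounds lying between control limits plus 3 SD, set per campaign, cut at about 8.5% in these data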;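 note: 0% = DMSO-only wells as the low control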
PLCb3 inh = inhibitors of human phospholipase C beta3 | inhibition, % at 12.2 µM | Purified PLC-beta3, fluorogenic substrate, fluorescence | Q01970 | 370,000 tested, 0.18% active; in the data active = inhibition above about 11%;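 note: 0% = median of compound wells on plate and 100% = full blocker control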
Target sequence (Q01970 whole entry, looked up): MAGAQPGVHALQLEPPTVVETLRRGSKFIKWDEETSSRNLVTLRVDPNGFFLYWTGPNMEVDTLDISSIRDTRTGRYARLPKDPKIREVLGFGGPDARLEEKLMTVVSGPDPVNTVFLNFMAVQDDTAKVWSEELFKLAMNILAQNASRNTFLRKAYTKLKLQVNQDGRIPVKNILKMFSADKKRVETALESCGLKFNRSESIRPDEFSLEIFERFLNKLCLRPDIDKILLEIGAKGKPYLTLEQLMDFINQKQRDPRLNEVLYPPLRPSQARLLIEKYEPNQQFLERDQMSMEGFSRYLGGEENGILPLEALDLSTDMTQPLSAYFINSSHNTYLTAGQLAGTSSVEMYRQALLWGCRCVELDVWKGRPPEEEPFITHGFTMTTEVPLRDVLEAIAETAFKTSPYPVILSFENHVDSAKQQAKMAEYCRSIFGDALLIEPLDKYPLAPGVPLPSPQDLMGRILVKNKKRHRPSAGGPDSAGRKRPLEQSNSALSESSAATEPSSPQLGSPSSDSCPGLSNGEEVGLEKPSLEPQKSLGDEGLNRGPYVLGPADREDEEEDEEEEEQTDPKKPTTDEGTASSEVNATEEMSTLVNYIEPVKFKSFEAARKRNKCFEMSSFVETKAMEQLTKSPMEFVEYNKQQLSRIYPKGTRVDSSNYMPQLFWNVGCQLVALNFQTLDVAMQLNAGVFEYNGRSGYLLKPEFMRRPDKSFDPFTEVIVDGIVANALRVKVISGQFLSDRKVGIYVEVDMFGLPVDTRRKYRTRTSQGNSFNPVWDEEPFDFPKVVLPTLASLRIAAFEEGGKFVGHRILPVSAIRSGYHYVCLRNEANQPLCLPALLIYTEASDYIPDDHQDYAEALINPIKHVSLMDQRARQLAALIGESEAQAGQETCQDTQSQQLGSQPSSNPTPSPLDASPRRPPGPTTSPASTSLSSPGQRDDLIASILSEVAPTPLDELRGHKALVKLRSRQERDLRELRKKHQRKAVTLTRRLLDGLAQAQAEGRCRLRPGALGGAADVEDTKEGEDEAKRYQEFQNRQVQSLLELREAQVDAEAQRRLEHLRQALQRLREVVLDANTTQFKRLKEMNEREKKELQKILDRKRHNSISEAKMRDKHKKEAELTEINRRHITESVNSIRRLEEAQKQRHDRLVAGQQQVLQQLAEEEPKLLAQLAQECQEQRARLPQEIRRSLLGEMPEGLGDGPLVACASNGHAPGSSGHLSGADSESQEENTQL
ADAM10 ctr = counter-screen for ADAM17 exosite inhibitors: inhibitors of human ADAM10 | inhibition, % at 6.95 µM | recombinant ADAM10, EDANS/DABCYL FRET peptide cleavage, 3 h | shares compounds with ADAM17 inh | AID 743256 | 2,900 tested, 47% active;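 active = mean inhibition over the triplicate runs exceeds the activity threshold set in the earlier primary screen, cut at about 20% in these data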;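 note: 0% = DMSO wells and 100% = marimastat wells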
ADAM17 confirm = human ADAM17 inhibition, confirmation | AID 743257 | 2,900 tested, 65% active | inhibition, % at 6.95 µM | recombinant ADAM17, EDANS/DABCYL QFRET peptide cleavage | shares compounds with ADAM17 inh;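 active = mean inhibition across replicates above the hit cutoff set in the primary screen, cut at about 8.5% in these data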;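 note: 0% = DMSO wells and 100% = marimastat wells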
Active calls of the source: *; x = no result shown.

SMILES | DDE Tn6 FP inh | ADAM10 inh | DDE Tn7 FP inh | PLCg1 inh | ADAM17 inh | PLCb3 inh | ADAM10 ctr | ADAM17 confirm
OC(c1ccc(-c2ccccc2)cc1)c1ncc(-c2ccc(F)cc2)[nH]1 (centres undefined) | -5.3 | 19.0 | -9.0 | 2.6 | 11.4* | 0.9 | 22.9* | 12.2*
N=C1/C(=C\c2ccc(-c3cc(Cl)cc(Cl)c3)o2)C(=O)N=C2SC=C(c3ccccc3)N12 | 6.2 | 1.7 | -7.8 | 3.5 | 1.7 | -8.8 | x | x
COC(=O)[C@H]1C[C@@]2(c3ccccc3)c3ccccc3N[C@H]2N1 | -4.4 | 2.9 | 1.6 | -3.3 | -0.2 | -0.8 | x | x
CN(Cc1ccccc1)S(=O)(=O)c1cccc(C(=O)OCc2cccc(C(F)(F)F)c2)c1 | 1.9 | 3.8 | -1.9 | 2.6 | -1.9 | 1.5 | x | x
CCC(NC(=O)c1ccc2c(c1)c(C)c(C)n2Cc1ccc(-c2ccccc2C#N)cc1)c1ccccc1 (centres undefined) | -6.7 | -3.6 | -3.7 | 1.6 | -6.3 | -13.4 | x | x
CCN1C(=O)[C@@H]2[C@@H](c3ccc(-c4ccc(OC)cc4)c(OC)c3)N3CCCC[C@@]3(C(=O)OC)[C@@H]2C1=O | -5.6 | 1.6 | 5.8 | -11.2 | 9.3* | -20.3 | -7.1 | -1.4
Cc1nn(Cc2noc(C(=O)NCc3ccccn3)n2)c(C)c1Br | 10.7 | 8.7 | 5.4 | 2.9 | 9.6* | -0.2 | -2.1 | 1.1
CSc1ccc(C(O)c2ncc(-c3cccc(OCc4ccccc4)c3)[nH]2)cc1 (centres undefined) | -1.8 | 18.7 | 6.6 | -4.3 | 9.3* | -7.6 | 23.5* | 11.5*
CCCC/C=C1/[C@H](CC)N(C)C2=N[C@@H](c3ccccc3)CC(=O)N21 | 0.8 | -2.7 | 1.9 | 1.2 | -5.6 | 2.9 | x | x
COc1cc(/C=N/NC(=O)c2ccncc2)ccc1OC(C)=O | 6.8 | -3.7 | -0.5 | 1.7 | -0.1 | 2.6 | x | x
CCOC(=O)C1=C(c2ccccc2)NC(=O)NC1c1cc(Br)c(O)c(OC)c1 (centres undefined) | 2.6 | -0.7 | -0.2 | 1.6 | 10.3* | 0.8 | 12.8 | 3.0
CCOC(=O)CC[C@@H]1CC[C@]2(CCCN(C(=O)c3ccc4ccccc4n3)C2)O1 | 0.8 | -7.8 | 0.5 | -0.5 | -4.7 | -0.5 | x | x
CS(=O)(=O)N(Cc1ccco1)CC(O)Cn1c2ccccc2c2ccccc21 (centres undefined) | -11.5 | 9.2 | -9.4 | 8.5 | 9.9* | 4.4 | 3.6 | 4.6
O=C(OCc1cn(Cc2c(F)cccc2F)nn1)N1CCCC1 | 0.9 | 1.1 | 0.2 | 3.2 | -1.0 | 2.2 | x | x
COc1ccccc1N1CCN(C(=O)c2ccccc2Oc2ccccc2)CC1 | 6.2 | 13.5 | 0.0 | 2.8 | 15.0* | 2.2 | -1.8 | -0.3
Cc1ccc([C@H]2C[C@@H](O)[C@H](n3cc(-c4ccc(F)cc4)nn3)CN2C(=O)C2CCCCC2)cc1 | 12.0 | 12.0 | -5.9 | 6.2 | 10.1* | 8.1 | 28.6* | 15.2*
COc1ccc(C(O)c2ncc(-c3ccccc3)[nH]2)cc1 (centres undefined) | -0.3 | -10.2 | 5.7 | 3.2 | -6.8 | 2.0 | x | x
O=[N+]([O-])c1cc(-n2cnnn2)ccc1N1CCC(Cc2ccccc2)CC1 | 8.6 | 26.4* | 1.2 | 2.7 | 11.9* | 1.0 | 13.0 | 9.2*
CN(CC#CC1=CCCCC1)/C(N)=N/C(=O)OCc1ccccc1 | 3.3 | 7.7 | 5.1 | 2.0 | 7.5 | 1.8 | x | x
O=C(CSc1nnc(Cc2ccccc2)o1)N1CCCC1 | 8.9 | 2.9 | -2.7 | 2.7 | -1.9 | -4.5 | x | x
